Test results: ChEMBL document CHEMBL4689842, “EUbOPEN Chemogenomics Library wave 1” (2021)

Experiments:
[1] = system: U2OS; assay: Multiplex assay against U2OS; assay type: toxicity, cell-based; conditions: human
Outline: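 On a CQ1 microscope at 37°C and 5% CO2, live cells were imaged after compound addition. They had been stained at seeding with Hoechst33342, BioTracker Green Microtubule Cytoskeleton Dye, MitoTracker Red and Annexin V Alexa Fluor 680. CellPathfinder machine-learning gating assigned cells to Hoechst high-intensity objects or normal cells, normal cells to healthy, pyknosed or fragmented nuclei, and pyknosed cells to mitotic or apoptotic. Tubulin, mitochondrial-mass and membrane-permeability phenotypes are per cents of healthy-nucleus cells.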

[2] = system: HEK-293T; assay: Incucyte cell viability with HEK293T; assay type: toxicity, cell-based; conditions: human, 10 µM, compound concentration 10 uM; note: filed as whole numbers so only -1 and 0 and 1 occur
[3] = 12 h, 1 µM, compound concentration 1 uM, replicate 1
[4] = 12 h, 1 µM, compound concentration 1 uM, replicate 2
[5] = 12 h, 10 µM, compound concentration 10 uM, replicate 1
[6] = 12 h, 10 µM, compound concentration 10 uM, replicate 2
[7] = 24 h, 1 µM, compound concentration 1 uM, replicate 1
[8] = 24 h, 1 µM, compound concentration 1 uM, replicate 2
[9] = 24 h, 10 µM, compound concentration 10 uM, replicate 1
[10] = 24 h, 10 µM, compound concentration 10 uM, replicate 2
[11] = 48 h, 1 µM, compound concentration 1 uM, replicate 1
[12] = 48 h, 1 µM, compound concentration 1 uM, replicate 2
[13] = 48 h, 10 µM, compound concentration 10 uM, replicate 1
[14] = 48 h, 10 µM, compound concentration 10 uM, replicate 2

Cc1nc(Cc2cccc(C(F)(F)F)c2)sc1-c1ccc(C(N)=O)nc1 [TP-024n]
Population Apoptotic (%) [1, 3]: 58%
Population Fragmented Nuclei (%) [1, 3]: 8%
Population Healthy Nuclei (%) [1, 3]: 85%
Population Hoechst High Intensity Objects (%) [1, 3]: 5%
Population Membrane Permeable-Phenotype (%) [1, 3]: 5%
Population Mitochondria Different-Phenotype (%) [1, 3]: 10%
Population Mitotic Cells (%) [1, 3]: 41%
Population Normal (%) [1, 3]: 94%
Population Pyknosed Nuclei (%) [1, 3]: 6%
Population Tubulin-Different-Phenotype (%) [1, 3]: 9%
Total Cell Count [1, 3]: 159
Population Apoptotic (%) [1, 4]: 50%
Population Fragmented Nuclei (%) [1, 4]: 0%
Population Healthy Nuclei (%) [1, 4]: 94%
Population Hoechst High Intensity Objects (%) [1, 4]: 11%
Population Membrane Permeable-Phenotype (%) [1, 4]: 2%
Population Mitochondria Different-Phenotype (%) [1, 4]: 18%
Population Mitotic Cells (%) [1, 4]: 50%
Population Normal (%) [1, 4]: 88%
Population Pyknosed Nuclei (%) [1, 4]: 5%
Population Tubulin-Different-Phenotype (%) [1, 4]: 16%
Total Cell Count [1, 4]: 130
Population Apoptotic (%) [1, 5]: 45%
Population Healthy Nuclei (%) [1, 5]: 68%
Population Hoechst High Intensity Objects (%) [1, 5]: 6%
Population Membrane Permeable-Phenotype (%) [1, 5]: 3%
Population Mitochondria Different-Phenotype (%) [1, 5]: 27%
Population Mitotic Cells (%) [1, 5]: 54%
Population Normal (%) [1, 5]: 93%
Population Pyknosed Nuclei (%) [1, 5]: 13%
Population Tubulin-Different-Phenotype (%) [1, 5]: 22%
Total Cell Count [1, 5]: 186
Population Apoptotic (%) [1, 6]: 66%
Population Fragmented Nuclei (%) [1, 6]: 17%
Population Healthy Nuclei (%) [1, 6]: 67%
Population Hoechst High Intensity Objects (%) [1, 6]: 4%
Population Membrane Permeable-Phenotype (%) [1, 6]: 9%
Population Mitochondria Different-Phenotype (%) [1, 6]: 21%
Population Mitotic Cells (%) [1, 6]: 33%
Population Normal (%) [1, 6]: 95%
Population Pyknosed Nuclei (%) [1, 6]: 14%
Population Tubulin-Different-Phenotype (%) [1, 6]: 11%
Total Cell Count [1, 6]: 44
Population Apoptotic (%) [1, 7]: 46%
Population Fragmented Nuclei (%) [1, 7]: 6%
Population Healthy Nuclei (%) [1, 7]: 86%
Population Hoechst High Intensity Objects (%) [1, 7]: 4%
Population Membrane Permeable-Phenotype (%) [1, 7]: 3%
Population Mitochondria Different-Phenotype (%) [1, 7]: 8%
Population Mitotic Cells (%) [1, 7]: 53%
Population Normal (%) [1, 7]: 95%
Population Pyknosed Nuclei (%) [1, 7]: 6%
Population Tubulin-Different-Phenotype (%) [1, 7]: 8%
Total Cell Count [1, 7]: 164
Population Apoptotic (%) [1, 8]: 50%
Population Fragmented Nuclei (%) [1, 8]: 5%
Population Healthy Nuclei (%) [1, 8]: 91%
Population Hoechst High Intensity Objects (%) [1, 8]: 5%
Population Membrane Permeable-Phenotype (%) [1, 8]: 1%
Population Mitochondria Different-Phenotype (%) [1, 8]: 7%
Population Mitotic Cells (%) [1, 8]: 50%
Population Pyknosed Nuclei (%) [1, 8]: 3%
Population Tubulin-Different-Phenotype (%) [1, 8]: 15%
Total Cell Count [1, 8]: 126
Population Apoptotic (%) [1, 9]: 42%
Population Fragmented Nuclei (%) [1, 9]: 19%
Population Membrane Permeable-Phenotype (%) [1, 9]: 8%
Population Mitochondria Different-Phenotype (%) [1, 9]: 23%
Population Mitotic Cells (%) [1, 9]: 57%
Population Pyknosed Nuclei (%) [1, 9]: 21%
Population Tubulin-Different-Phenotype (%) [1, 9]: 16%
Total Cell Count [1, 9]: 241
Population Apoptotic (%) [1, 10]: 44%
Population Fragmented Nuclei (%) [1, 10]: 14%
Population Healthy Nuclei (%) [1, 10]: 58%
Population Hoechst High Intensity Objects (%) [1, 10]: 2%
Population Membrane Permeable-Phenotype (%) [1, 10]: 25%
Population Mitochondria Different-Phenotype (%) [1, 10]: 32%
Population Mitotic Cells (%) [1, 10]: 55%
Population Normal (%) [1, 10]: 97%
Population Pyknosed Nuclei (%) [1, 10]: 26%
Population Tubulin-Different-Phenotype (%) [1, 10]: 22%
Total Cell Count [1, 10]: 60
Population Apoptotic (%) [1, 11]: 32%
Population Healthy Nuclei (%) [1, 11]: 88%
Population Hoechst High Intensity Objects (%) [1, 11]: 3%
Population Membrane Permeable-Phenotype (%) [1, 11]: 2%
Population Mitochondria Different-Phenotype (%) [1, 11]: 8%
Population Mitotic Cells (%) [1, 11]: 68%
Population Normal (%) [1, 11]: 96%
Population Pyknosed Nuclei (%) [1, 11]: 6%
Population Tubulin-Different-Phenotype (%) [1, 11]: 7%
Total Cell Count [1, 11]: 160
Population Apoptotic (%) [1, 12]: 33%
Population Fragmented Nuclei (%) [1, 12]: 4%
Population Healthy Nuclei (%) [1, 12]: 92%
Population Hoechst High Intensity Objects (%) [1, 12]: 4%
Population Membrane Permeable-Phenotype (%) [1, 12]: 3%
Population Mitochondria Different-Phenotype (%) [1, 12]: 10%
Population Mitotic Cells (%) [1, 12]: 66%
Population Normal (%) [1, 12]: 95%
Population Pyknosed Nuclei (%) [1, 12]: 3%
Population Tubulin-Different-Phenotype (%) [1, 12]: 14%
Total Cell Count [1, 12]: 122
Population Apoptotic (%) [1, 13]: 55%
Population Fragmented Nuclei (%) [1, 13]: 20%
Population Healthy Nuclei (%) [1, 13]: 56%
Population Hoechst High Intensity Objects (%) [1, 13]: 5%
Population Membrane Permeable-Phenotype (%) [1, 13]: 10%
Population Mitochondria Different-Phenotype (%) [1, 13]: 19%
Population Mitotic Cells (%) [1, 13]: 44%
Population Normal (%) [1, 13]: 94%
Population Pyknosed Nuclei (%) [1, 13]: 22%
Population Tubulin-Different-Phenotype (%) [1, 13]: 13%
Total Cell Count [1, 13]: 386
Population Apoptotic (%) [1, 14]: 72%
Population Fragmented Nuclei (%) [1, 14]: 17%
Population Healthy Nuclei (%) [1, 14]: 69%
Population Hoechst High Intensity Objects (%) [1, 14]: 6%
Population Membrane Permeable-Phenotype (%) [1, 14]: 32%
Population Mitochondria Different-Phenotype (%) [1, 14]: 32%
Population Mitotic Cells (%) [1, 14]: 27%
Population Normal (%) [1, 14]: 93%
Population Pyknosed Nuclei (%) [1, 14]: 13%
Population Tubulin-Different-Phenotype (%) [1, 14]: 35%
Total Cell Count [1, 14]: 93
Growth Rate ([2]; 0 h, replicate number 2, timepoint 0 hours): 0
Growth Rate ([2]; 6 h, replicate number 1, timepoint 6 hours): 0
Growth Rate ([2]; 12 h, replicate number 1, timepoint 12 hours): 0
Growth Rate ([2]; 18 h, replicate number 1, timepoint 18 hours): 0
Growth Rate ([2]; 24 h, replicate number 1, timepoint 24 hours): 0
